For data set [1], the system named is Rattus norvegicus. Kind of data set: Bone Volume /Tissue Volume (%)measured using micro Computed Tomography(CT) after a dose of 250 ug/kg in Vertebral Bone. It is filed as functional.
The subject of data set [2] is Rattus norvegicus. Kind of data set: Mineral surface/bone surface measured Histomorphometrically after a dose of 250 ug/kg in proximal tibial metaphysis. It is filed as functional.
The test system of data set [3] is Rattus norvegicus. Put plainly: Bone Formation rate/bone measured Histomorphometrically after a dose of 250 ug/kg in proximal tibial metaphysis. It is filed as functional.
For data set [4], the system named is Rattus norvegicus. Kind of data set: Bone Formation rate/tissue vol measured Histomorphometrically after a does of 250 ug/kg in proximal tibial metaphysis. The data set is classed as functional.
For data set [5], the system named is Rattus norvegicus. Put plainly: Bone Volume /Tissue Volume (%)measured Histomorphometrically after a dose of 250 ug/kg in proximal tibial metaphysis. It is filed as functional.
Data set [6] concerns Rattus norvegicus. Kind of data set: Derived trabecular no measured using micro Computed Tomography(CT) after a dose of 6000 ug/kg in Vertebral Bone. It is filed as functional, Trabecula. Put shortly: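 Micro-CT of the fifth lumbar vertebra, measuring cancellous bone volume and architecture. Rats were 6 months old, OVX 60 days before treatment, then dosed daily for 60 days. Test-agent doses were 10–3000 µg/kg, given as a once-daily subcutaneous injection; 6 mg/kg/day was given to the positive-control group. Groups were compared with vehicle by ANOVA plus LSD test.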

The test system of data set [7] is Rattus norvegicus. Kind of data set: Derived trabecular thickness measured using micro Computed Tomography(CT) after a dose of 250 ug/kg in Vertebral Bone. The data set is classed as functional, Trabecula.
Data set [8] deals with Rattus norvegicus. Put plainly: Directly measured thickness measured using micro Computed Tomography(CT) after a dose of 250 ug/kg in Vertebral Bone. It is filed as functional.
Data set [9] concerns Rattus norvegicus. Put plainly: Connectivity density measured using micro Computed Tomography(CT) after a dose of 250 ug/kg in Vertebral Bone. The data set is classed as functional.
Data set [10] relates to Rattus norvegicus. Kind of data set: Endosteal eroded surface measured Histomorphometrically after a dose of 250 ug/kg in Tibial Diaphysis. It is filed as functional.
Data set [11] deals with Rattus norvegicus. Kind of data set: Mineralizing apposition measured Histomorphometrically after a dose of 250 ug/kg in Tibial Diaphysis. The data set is classed as functional.
The test system of data set [12] is Rattus norvegicus. Kind of data set: Endosteal mineralizing surface measured Histomorphometrically after a does of 250 ug/kg in Tibial Diaphysis. It is filed as functional.
Data set [13] relates to Rattus norvegicus. Kind of data set: Mineral apposition measured Histomorphometrically after a dose of 250 ug/kg in proximal tibial metaphysis. It is filed as functional.
Data set [14] concerns Rattus norvegicus. Kind of data set: Marrow area measured Histomorphometrically after a dose of 250 ug/kg in Tibial Diaphysis. The data set is classed as functional.
Data set [15] relates to Rattus norvegicus. Put plainly: Periosteal mineralizing surface measured Histomorphometrically after a does of 250 ug/kg in Tibial Diaphysis. It is filed as functional.
In data set [16] the test system is Rattus norvegicus. Kind of data set: Trabecular no measured Histomorphometrically after a dose of 250 ug/kg in proximal tibial metaphysis. The data set is classed as functional, Trabecula.
The subject of data set [17] is Rattus norvegicus. Put plainly: Trabecular thickness measured Histomorphometrically after a dose of 250 ug/kg in proximal tibial metaphysis. The data set is classed as functional, Trabecula.
Data set [18] has as its system Rattus norvegicus. Kind of data set: Tissue area measured Histomorphometrically after a dose of 250 ug/kg in Tibial Diaphysis. The data set is classed as functional.
A short description of data set [19]: Dissociation constant was determined. It is filed as physicochemical.
Data set [20] concerns the target T1, Prostaglandin E2 receptor EP3 subtype (Homo sapiens, UniProt P43115).
T1 sequence (P43115 whole entry): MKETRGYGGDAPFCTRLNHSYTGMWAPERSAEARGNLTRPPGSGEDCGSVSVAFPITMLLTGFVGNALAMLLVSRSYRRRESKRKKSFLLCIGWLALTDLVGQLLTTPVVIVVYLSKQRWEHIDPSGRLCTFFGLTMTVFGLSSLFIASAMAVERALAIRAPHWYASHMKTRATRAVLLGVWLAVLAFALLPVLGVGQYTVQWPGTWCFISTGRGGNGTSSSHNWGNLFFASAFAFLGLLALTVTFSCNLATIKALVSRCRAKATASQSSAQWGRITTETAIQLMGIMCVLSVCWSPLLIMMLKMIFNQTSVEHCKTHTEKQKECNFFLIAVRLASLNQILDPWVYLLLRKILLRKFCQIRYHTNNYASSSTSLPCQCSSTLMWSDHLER
Put plainly: Functional activity in RAT-1 cells, transiently transfected with human prostaglandin EP3 receptor. It is filed as cell-based. Put shortly: (§1)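 RAT-1 cells transiently transfected with the human receptor, carrying a stably transfected, constitutively expressed β-galactosidase reporter gene. EC50 read after timed hydrolysis of a galactosidase pseudosubstrate.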

In data set [21] the target is T2, Prostaglandin E2 receptor EP1 subtype (Homo sapiens, UniProt P34995).
T2 sequence (P34995 whole entry): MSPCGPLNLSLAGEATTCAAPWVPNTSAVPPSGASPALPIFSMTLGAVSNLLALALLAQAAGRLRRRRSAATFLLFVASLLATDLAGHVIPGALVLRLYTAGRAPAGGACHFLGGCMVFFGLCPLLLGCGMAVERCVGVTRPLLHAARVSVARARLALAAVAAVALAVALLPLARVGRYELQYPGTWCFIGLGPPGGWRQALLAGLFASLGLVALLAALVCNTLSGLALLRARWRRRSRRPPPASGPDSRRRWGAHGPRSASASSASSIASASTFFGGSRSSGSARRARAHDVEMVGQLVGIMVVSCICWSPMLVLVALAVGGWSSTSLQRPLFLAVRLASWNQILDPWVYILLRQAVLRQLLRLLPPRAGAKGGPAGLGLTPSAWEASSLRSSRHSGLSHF
Kind of data set: Functional activity in RAT-1 cells, transiently transfected with human prostaglandin EP1 receptor. It is filed as cell-based. A digest of the protocol: as §1

The target in a further data set is T3, Thromboxane A2 receptor (Homo sapiens, UniProt P21731).
T3 sequence (P21731 whole entry): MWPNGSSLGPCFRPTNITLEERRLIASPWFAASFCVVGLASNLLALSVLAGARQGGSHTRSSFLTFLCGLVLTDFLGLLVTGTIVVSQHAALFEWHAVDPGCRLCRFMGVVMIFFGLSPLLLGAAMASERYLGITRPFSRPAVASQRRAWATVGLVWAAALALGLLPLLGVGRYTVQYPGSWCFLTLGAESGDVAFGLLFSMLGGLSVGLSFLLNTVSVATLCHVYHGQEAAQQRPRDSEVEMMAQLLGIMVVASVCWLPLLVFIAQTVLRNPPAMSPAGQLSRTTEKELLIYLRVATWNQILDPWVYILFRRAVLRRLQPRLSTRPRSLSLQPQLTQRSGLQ
Kind of data set: Functional activity in RAT-1 cells, transiently transfected with human prostaglandin TP receptor. The data set is classed as cell-based. A digest of the protocol: as §1

The target of data set [22] is Prostaglandin F2-alpha receptor (Homo sapiens, UniProt P43088). Put plainly: In vitro binding at FP human prostaglandin receptor using [3H]PGF-2 alpha as radioligand. Put shortly:
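COS-7 cells transiently transfected with hFP plasmid and harvested 48 h later. Membranes from nitrogen cavitation and 100000g spin, taken up at 1 mg protein/mL in TME buffer pH 6.0. Each well held 100 μg membrane, 5 nM [3H]PGF2α and competitor, n=3, 1 h at 23 °C. Bound label collected by GF/B filtration, washed in TME, scintillation counted.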

Prostaglandin F2-alpha receptor, sequence (P43088 whole entry): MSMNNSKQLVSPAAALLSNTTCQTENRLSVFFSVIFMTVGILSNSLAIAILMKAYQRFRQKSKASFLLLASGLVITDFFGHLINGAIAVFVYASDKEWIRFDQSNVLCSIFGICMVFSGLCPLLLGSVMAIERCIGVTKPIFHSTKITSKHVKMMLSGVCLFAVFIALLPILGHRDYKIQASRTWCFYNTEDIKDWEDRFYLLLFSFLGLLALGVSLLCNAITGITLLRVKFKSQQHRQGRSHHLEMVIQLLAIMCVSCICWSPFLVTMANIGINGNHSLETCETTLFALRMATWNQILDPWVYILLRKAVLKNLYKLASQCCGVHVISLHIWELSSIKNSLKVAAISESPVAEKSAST

Take `O=C(O)CCC/C=C\CC1C(O)CC(O)C1/C=C/C(O)COc1cccc(Cl)c1` (stereo not drawn) [CLOPROSTENOL]: the Activity in the data set on Rattus norvegicus [1] amounted to 42.04%; in the data set with Rattus norvegicus [2], 22.99%; in the data set with Rattus norvegicus [3], 286.86%; in the data set with Rattus norvegicus [4], 26.44%; with Rattus norvegicus [5] it was 9.5%. Moreover, in the data set on Rattus norvegicus [6], the Derived trabecular number turned out to be 4.6 mM⁻¹. For the same molecule, the Derived trabecular thickness in the data set with Rattus norvegicus [7] came to 85.8 µm. Moreover, the Directly measured thickness in the data set with Rattus norvegicus [8] was found to be 138 µm. This molecule gave a Connectivity density with Rattus norvegicus [9] of 61.13 mm**-3. In addition, in the data set on Rattus norvegicus [10], the Endosteal eroded surface was determined as 2.22%. The same molecule displayed a Mineralizing apposition rate with Rattus norvegicus [11] of 1.6 µm/day. This molecule also gave an Endosteal mineralizing surface in the data set on Rattus norvegicus [12] of 55.18%. This molecule also registered a Mineral apposition rate in the data set with Rattus norvegicus [13] of 1.09 µm/day. In the data set with Rattus norvegicus [14], this molecule came in with a Marrow area of 0.7 mm. This molecule showed a Periosteal mineralizing surface in the data set with Rattus norvegicus [15] of 9.91%. In the data set on Rattus norvegicus [16], this molecule gave a Trabecular no. of 1.77. Further, the Trabecular thickness in the data set on Rattus norvegicus [17] is given as 53.9. This molecule returned a Tissue area in the data set with Rattus norvegicus [18] of 4.78 mm.
As to `O=C(O)CCC/C=C\C[C@@H]1[C@@H](/C=C/[C@@H](O)COc2ccccc2)[C@H](O)C[C@@H]1O`, the pKa in data set [19] was found to be 4.77. The figures for the EC50 (in data set [20]; in data set [21]; on Thromboxane A2 receptor) were 186 nM, 38 nM and 510 nM, respectively. In data set [22], the IC50 amounted to 2 nM.

One may read the pKa as the pH at which an ionisable group is half protonated. A high value points to a weaker acid or stronger base. The EC50 is the concentration giving half of the maximal effect. Higher therefore signals weaker potency. The IC50 is the concentration that inhibits the measured activity by half. Lower therefore signals greater potency in that assay.
